Measurements gathered from unrelated publications.
Each line is one published result; the experiments were not run side by side.
Target: Serine/threonine-protein kinase VRK2 (VRK2, Homo sapiens, UniProt Q86Y07)

Compound | assay | test system | conditions | measurement | result
CCN(CC)CCNC(=O)c1c(C)[nH]c(/C=C2\C(=O)Nc3ccc(F)cc32)c1C | enzyme activity, inhibitor |  | 0.3 µM | inhibition | -19%
FC(F)(F)c1ccc2c(c1)nc(-c1cccnc1)n2C1CC1 | cell-free assay, competition with immobilised ligand |  | 1 µM | remaining binding | 100%
CCN(CC)c1ccc(C2=NNC(=O)CC2C)cc1[N+](=O)[O-] (stereo not drawn) | enzyme activity, inhibitor |  | 10 µM | remaining activity | 95%
COc1ccc2c(c1)O[C@H](c1ccc(OC)c(OC)c1)C[C@@H]2NC(=O)C1(c2ccc3c(c2)OC(F)(F)O3)CC1 | cell-free assay, competition with immobilised ligand |  | 1 µM | remaining binding | 82%
CNC(=O)c1cc(Oc2ccc(NC(=O)Nc3ccc(Cl)c(C(F)(F)F)c3)cc2)ccn1 | enzyme activity, inhibitor |  | 0.3 µM | inhibition | -15%
CC(C)(C)c1nc(-c2cccc(NS(=O)(=O)c3c(F)cccc3F)c2F)c(-c2ccnc(N)n2)s1 | enzyme activity, inhibitor, radiometric |  | 1 µM | remaining activity | 103%
O=C(O)[C@H]1[C@H](Cn2nnc3ccccc3c2=O)CC[C@@H]1C(=O)c1ccc(OCCC2CCOCC2)cc1 | cell-free assay, competition with immobilised ligand |  | 1 µM | remaining binding | 80%
Cn1c2c(c3ccc(Cl)c(Cl)c31)C(C#N)C1(CCCC1)NC2=O (stereo not drawn) | thermal stability, DSF |  | 10 µM | ΔTm | -0.2 °C
Cc1cnc(NC2CCOCC2)nc1-n1cnc(C(=O)NC(CN)c2cc(F)cc(Cl)c2)c1 (stereo not drawn) | enzyme activity, inhibitor, radiometric |  | 1 µM | remaining activity | 99%
Cn1c2c(c3ccccc31)C(C#N)C(C)(C)NC2=O (stereo not drawn) | thermal stability, DSF |  | 10 µM | ΔTm | 0.2 °C
Cc1ccc(Nc2nccc(N(C)c3ccc4c(C)n(C)nc4c3)n2)cc1S(N)(=O)=O | enzyme activity, inhibitor |  | 0.3 µM | inhibition | -16%
Cn1c2c(Cl)c(Cl)ccc2c2cc[nH]c(=O)c21 | thermal stability, DSF |  | 10 µM | ΔTm | 0 °C
COc1cc(Cl)c(C(=O)N[C@@H](CN[C@H]2CC[C@@H](N)CC2)Cc2ccc(C#N)cc2)cc1-c1ccc(CN[C@H](C)c2ccc(C)cc2)o1 | enzyme activity, inhibitor |  | 1 µM | remaining activity | 91%
Cc1cc(-n2nc(Cc3cc(F)cc(C(F)(F)F)c3)nc2C)ccc1C(N)=O | cell-free assay, competition with immobilised ligand |  | 1 µM | remaining binding | 100%
CCCOc1ccc(OC)c(F)c1C(=O)c1ccc(C(=O)N[C@@H]2CNC[C@H]2NC(=O)c2ccc3[nH]ncc3c2)cc1 | enzyme activity, inhibitor |  | 10 µM | remaining activity | 129%
O=C(Nc1cnc(Oc2ccc(F)cc2)nc1)N1CCc2ncccc2[C@@H]1c1ccc(F)cc1 | cell-free assay, competition with immobilised ligand |  | 1 µM | remaining binding | 100%
Cn1c2c(c3ccc(Cl)c(Cl)c31)C(C#N)C1(CCOCC1)NC2=O (stereo not drawn) | thermal stability, DSF |  | 10 µM | ΔTm | 0 °C
COc1ccc2c(O[C@@H]3C[C@H]4C(=O)N[C@]5(C(=O)O)CC5/C=C\CCCCC[C@H](NC(=O)OC5CCCC5)C(=O)N4C3)cc(-c3csc(NC(=O)C(C)C)n3)nc2c1C (stereo partly drawn) | cell-free assay, competition with immobilised ligand |  | 1 µM | remaining binding | 79%
Cc1ccc(NC(=O)c2ccc(C)c(C(F)(F)F)c2)cc1C#Cc1nn(C2CCC(O)CC2)c2ncnc(N)c12 (stereo not drawn) | cell-free assay |  | 10 µM | remaining signal | 85%
Cn1c2c(Cl)c(Cl)ccc2c2cn[nH]c(=O)c21 | thermal stability, DSF |  | 10 µM | ΔTm | 0 °C
CC(C)(O)[C@H]1CC[C@H](Nc2ccc3ncc(-c4cccc(C(F)(F)F)c4)n3n2)CC1 | enzyme activity, inhibitor |  | 1 µM | remaining activity | 81.2%
CCN1CCN(Cc2ccc(NC(=O)c3ccc(C)c(Oc4ccnc5[nH]ccc45)c3)cc2C(F)(F)F)CC1 | target engagement in cells, inhibitor, chemoproteomics | Huh-7 | 1 µM | inhibition | -14.2%
C[C@H](c1ccc(F)cc1)N(Cc1cccc(C(=O)O)c1)C(=O)c1cnc2ccccc2c1 | cell-free assay, competition with immobilised ligand |  | 1 µM | remaining binding | 100%
CCN1CCC2(CC1)NC(=O)c1c(c3ccc(Cl)c(Cl)c3n1C)C2C#N (racemic) | thermal stability, DSF |  | 10 µM | ΔTm | 0.1 °C
